Experimental data as given in ChEMBL document CHEMBL1124957, “6-Benzoxazinylpyridazin-3-ones: potent, long-acting positive inotrope and peripheral vasodilator agents” (J Med Chem, 1990).

Test system: Canis familiaris
Experiment: Mean arterial blood pressure (MAP) in dog after intravenous dose of 0.100 mg/kg
Assay type: functional, Canis lupus familiaris
Conditions: dose 0.1 mg/kg
Outline: (§1)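 Anesthetized adult mongrel dogs (sodium pentobarbital 45 mg/kg ip), artificially respired; MAP from cannulated femoral artery, infusion into femoral vein. Dopamine standard (10–15 μg/kg/min, 3 min) checked inotropic responsiveness. Compounds dissolved in DMF, diluted to 10% final in saline; stepwise 3–4 increasing doses, each infused over 5 min after prior peak. CF, MAP, HR expressed as % change from predrug control vs cumulative dose.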

Structure (SMILES)	Activity
Cc1[nH]c(=O)c(C#N)cc1-c1ccncc1 [MILRINONE]	-13

Test system: not listed separately
Experiment: Index of contractility was determined as the ratio of % of dP/dtmax in conscious dog after (po) administration of 0.30 mg/kg
Assay type: functional
Conditions: dose 0.3 mg/kg
Outline: (§2)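 Conscious dogs, instrumented earlier with an LV Konigsberg pressure transducer through a left thoracotomy, with ≥1 week recovery and trained to lie quietly. LV dP/dtmax derived as the contractility index; baseline MAP, HR, dP/dtmax taken first. Compound suspended in 0.1% methylcellulose (10 mL) and given by gavage through a gastric tube. Response recorded as % change, also at 8 h.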

Structure (SMILES)	Ratio
CC1CC(=O)NN=C1c1ccc2c(c1)OCC(=O)N2 (configuration not stated) [BEMORADAN]	130%

Test system: Canis familiaris
Experiment: Heart rate in dog following 1.875 mg/kg i.v. administration.
Assay type: functional, Canis lupus familiaris
Conditions: route intravenous
Outline: as §1

Structure (SMILES)	Activity
CS(=O)(=O)N1CCOc2ccc(C3=NNC(=O)CC3)cc21	24
CC(=O)N1CCOc2ccc(C3=NNC(=O)CC3)cc21	20
O=C1CCC(c2ccc3c(c2)NCCO3)=NN1	15
Cc1cc(C2=NNC(=O)CC2C)c2c(c1)N(C)C(=O)CO2 (configuration not stated)	19
CN1C(=O)C(C)(C)Oc2ccc(C3=NNC(=O)CC3)cc21	8
CC1CC(=O)NN=C1c1ccc2c(c1)N(C1CCCC1)C(=O)C(C)O2 (configuration not stated)	7
Cc1cc2c(c(C3=NNC(=O)CC3C)c1)OCC(=O)N2 (configuration not stated)	8
Cc1cc2c(c(C3=NNC(=O)CC3)c1)OCC(=O)N2	2
CN1N=C(c2ccc3c(c2)N(S(C)(=O)=O)CCO3)CCC1=O	12
CC1Oc2ccc(C3=NNC(=O)CC3)cc2NC1=O (configuration not stated)	24
CCCCCN1N=C(c2ccc3c(c2)N(S(C)(=O)=O)CCO3)CCC1=O	-2
CC1CC(=O)NN=C1c1ccc2c(c1)N(C(C)C)C(=O)C(C)O2 (configuration not stated)	8
CS(=O)(=O)N1CCOc2ccc(C3=NN(c4ccccc4)C(=O)CC3)cc21	6
CC1(C)Oc2ccc(C3=NNC(=O)CC3)cc2NC1=O	14

Test system: Canis familiaris
Experiment: Myocardial contractile force (CF) in dog after intravenous dose of 0.100 mg/kg
Assay type: functional, Canis lupus familiaris, Myocardium
Conditions: dose 0.1 mg/kg
Outline: as §1

Structure (SMILES)	Activity
Cc1[nH]c(=O)c(C#N)cc1-c1ccncc1 [MILRINONE]	105

Test system: Canis familiaris
Experiment: Myocardial contractile force (CF) in dog after intravenous dose of 1.875 mg/kg
Assay type: functional, Canis lupus familiaris, Myocardium
Conditions: not given
Outline: as §1

Structure (SMILES)	Activity
CS(=O)(=O)N1CCOc2ccc(C3=NNC(=O)CC3)cc21	76
CC(=O)N1CCOc2ccc(C3=NNC(=O)CC3)cc21	121
O=C1CCC(c2ccc3c(c2)NCCO3)=NN1	105
Cc1cc(C2=NNC(=O)CC2C)c2c(c1)N(C)C(=O)CO2 (configuration not stated)	98
CN1C(=O)C(C)(C)Oc2ccc(C3=NNC(=O)CC3)cc21	125
CC1CC(=O)NN=C1c1ccc2c(c1)N(C1CCCC1)C(=O)C(C)O2 (configuration not stated)	36
Cc1cc2c(c(C3=NNC(=O)CC3C)c1)OCC(=O)N2 (configuration not stated)	51
Cc1cc2c(c(C3=NNC(=O)CC3)c1)OCC(=O)N2	32
CN1N=C(c2ccc3c(c2)N(S(C)(=O)=O)CCO3)CCC1=O	26
CCCCCN1N=C(c2ccc3c(c2)N(S(C)(=O)=O)CCO3)CCC1=O	22
CC1CC(=O)NN=C1c1ccc2c(c1)N(C(C)C)C(=O)C(C)O2 (configuration not stated)	83
CS(=O)(=O)N1CCOc2ccc(C3=NN(c4ccccc4)C(=O)CC3)cc21	30
CC1(C)Oc2ccc(C3=NNC(=O)CC3)cc2NC1=O	113

Test system: Canis familiaris
Experiment: Effective dose required to increase the myocardial contractile force (CF) 50% above base line when administered intravenously.
Assay type: functional
Conditions: Canis lupus familiaris, Myocardium, iv
Outline: (§3)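 Dopamine standard (10–15 μg/kg/min, 3 min) checked inotropic responsiveness. Compounds dissolved in DMF, diluted to 10% final in saline; stepwise 3–4 increasing doses, each infused over 5 min after prior peak. CF, MAP, HR expressed as % change from predrug control vs cumulative dose.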

Structure (SMILES)	ED50
CS(=O)(=O)N1CCOc2ccc(C3=NNC(=O)CC3)cc21	1.33 mg/kg
CC(=O)N1CCOc2ccc(C3=NNC(=O)CC3)cc21	0.37 mg/kg
O=C1CCC(c2ccc3c(c2)NCCO3)=NN1	0.62 mg/kg
Cc1cc(C2=NNC(=O)CC2C)c2c(c1)N(C)C(=O)CO2 (configuration not stated)	0.75 mg/kg
CC1CC(=O)NN=C1c1ccc2c(c1)N(C1CCCC1)C(=O)C(C)O2 (configuration not stated)	> 1.88 mg/kg
Cc1cc2c(c(C3=NNC(=O)CC3C)c1)OCC(=O)N2 (configuration not stated)	1.8 mg/kg
Cc1cc2c(c(C3=NNC(=O)CC3)c1)OCC(=O)N2	> 1.88 mg/kg
CN1N=C(c2ccc3c(c2)N(S(C)(=O)=O)CCO3)CCC1=O	> 1.88 mg/kg
CC1Oc2ccc(C3=NNC(=O)CC3)cc2NC1=O (configuration not stated)	0.49 mg/kg
CCCCCN1N=C(c2ccc3c(c2)N(S(C)(=O)=O)CCO3)CCC1=O	> 1.88 mg/kg
CC1CC(=O)NN=C1c1ccc2c(c1)N(C(C)C)C(=O)C(C)O2 (configuration not stated)	0.47 mg/kg
CS(=O)(=O)N1CCOc2ccc(C3=NN(c4ccccc4)C(=O)CC3)cc21	> 1.88 mg/kg
CC1(C)Oc2ccc(C3=NNC(=O)CC3)cc2NC1=O	0.65 mg/kg
CC1CC(=O)NN=C1c1ccc2c(c1)OCC(=O)N2 (configuration not stated) [BEMORADAN]	0.0054 mg/kg
Cc1[nH]c(=O)c(C#N)cc1-c1ccncc1 [MILRINONE]	0.022 mg/kg

Test system: Canis familiaris
Experiment: Mean arterial blood pressure in dog following 1.875 mg/kg i.v. administration.
Assay type: functional, Canis lupus familiaris
Conditions: route intravenous
Outline: as §1

Structure (SMILES)	Activity
CS(=O)(=O)N1CCOc2ccc(C3=NNC(=O)CC3)cc21	-14
CC(=O)N1CCOc2ccc(C3=NNC(=O)CC3)cc21	-14
O=C1CCC(c2ccc3c(c2)NCCO3)=NN1	-17
Cc1cc(C2=NNC(=O)CC2C)c2c(c1)N(C)C(=O)CO2 (configuration not stated)	-17
CN1C(=O)C(C)(C)Oc2ccc(C3=NNC(=O)CC3)cc21	-12
CC1CC(=O)NN=C1c1ccc2c(c1)N(C1CCCC1)C(=O)C(C)O2 (configuration not stated)	-5
Cc1cc2c(c(C3=NNC(=O)CC3C)c1)OCC(=O)N2 (configuration not stated)	-15
Cc1cc2c(c(C3=NNC(=O)CC3)c1)OCC(=O)N2	-12
CN1N=C(c2ccc3c(c2)N(S(C)(=O)=O)CCO3)CCC1=O	0
CCCCCN1N=C(c2ccc3c(c2)N(S(C)(=O)=O)CCO3)CCC1=O	-6
CC1CC(=O)NN=C1c1ccc2c(c1)N(C(C)C)C(=O)C(C)O2 (configuration not stated)	-16
CS(=O)(=O)N1CCOc2ccc(C3=NN(c4ccccc4)C(=O)CC3)cc21	9
CC1(C)Oc2ccc(C3=NNC(=O)CC3)cc2NC1=O	-6

Test system: Canis familiaris
Experiment: Myocardial contractile force (CF) in dog after intravenous dose of 0.075 mg/kg
Assay type: functional, Canis lupus familiaris, Myocardium
Conditions: not given
Outline: as §3

Structure (SMILES)	Activity
CC1CC(=O)NN=C1c1ccc2c(c1)OCC(=O)N2 (configuration not stated) [BEMORADAN]	127

Test system: Canis familiaris
Experiment: Heart rate (HR) in dog after intravenous dose of 0.100 mg/kg
Assay type: functional, Canis lupus familiaris
Conditions: dose 0.1 mg/kg
Outline: as §1

Structure (SMILES)	Activity
Cc1[nH]c(=O)c(C#N)cc1-c1ccncc1 [MILRINONE]	15

Test system: Canis familiaris
Experiment: Heart rate (HR) in dog after intravenous dose of 0.075 mg/kg
Assay type: functional, Canis lupus familiaris
Conditions: not given
Outline: as §3

Structure (SMILES)	Activity
CC1CC(=O)NN=C1c1ccc2c(c1)OCC(=O)N2 (configuration not stated) [BEMORADAN]	25

Test system: Canis familiaris
Experiment: Intravenous dose required to increase contractile force (inotropic effect) by 50%
Assay type: functional
Conditions: Canis lupus familiaris
Outline: as §1

Structure (SMILES)	ED50
CN1C(=O)C(C)(C)Oc2ccc(C3=NNC(=O)CC3)cc21	0.8 mg/kg

Biological target: phosphodiesterase fraction III (Canis familiaris)
Experiment: Inhibition of cardiac phosphodiesterase-3 isolated from canine heart.
Conditions: not given

Structure (SMILES)	IC50
CS(=O)(=O)N1CCOc2ccc(C3=NNC(=O)CC3)cc21	9.5 µM
Cc1cc(C2=NNC(=O)CC2C)c2c(c1)N(C)C(=O)CO2 (configuration not stated)	7.5 µM
CC1CC(=O)NN=C1c1ccc2c(c1)N(C1CCCC1)C(=O)C(C)O2 (configuration not stated)	8 µM
Cc1cc2c(c(C3=NNC(=O)CC3C)c1)OCC(=O)N2 (configuration not stated)	28 µM
Cc1cc2c(c(C3=NNC(=O)CC3)c1)OCC(=O)N2	31 µM
CN1N=C(c2ccc3c(c2)N(S(C)(=O)=O)CCO3)CCC1=O	100 µM
CCCCCN1N=C(c2ccc3c(c2)N(S(C)(=O)=O)CCO3)CCC1=O	50 µM
CC1CC(=O)NN=C1c1ccc2c(c1)N(C(C)C)C(=O)C(C)O2 (configuration not stated)	5 µM
CS(=O)(=O)N1CCOc2ccc(C3=NN(c4ccccc4)C(=O)CC3)cc21	200 µM
CC1CC(=O)NN=C1c1ccc2c(c1)OCC(=O)N2 (configuration not stated) [BEMORADAN]	0.3 µM

Further lines, results first:

IC50	Structure (SMILES)
100 µM	CC(=O)N1CCOc2ccc(C3=NNC(=O)CC3)cc21
50 µM	O=C1CCC(c2ccc3c(c2)NCCO3)=NN1
36 µM	CN1C(=O)C(C)(C)Oc2ccc(C3=NNC(=O)CC3)cc21
14 µM	CC1Oc2ccc(C3=NNC(=O)CC3)cc2NC1=O (configuration not stated)
23 µM	CC1(C)Oc2ccc(C3=NNC(=O)CC3)cc2NC1=O

Test system: not listed separately
Experiment: Index of contractility was determined as the ratio of % of dP/dtmax in conscious dog after (po) administration of a dose of 0.01 mg/kg
Assay type: functional
Conditions: not given
Outline: as §2

Structure (SMILES)	Ratio
CC1CC(=O)NN=C1c1ccc2c(c1)OCC(=O)N2 (configuration not stated) [BEMORADAN]	43%

Test system: Canis familiaris
Experiment: Percent change in activity 8 hr after peroral administration in conscious dog at 0.10 mg/kg
Assay type: functional, Canis lupus familiaris
Conditions: dose 0.1 mg/kg; route oral
Outline: as §2

Structure (SMILES)	Change
CC1CC(=O)NN=C1c1ccc2c(c1)OCC(=O)N2 (configuration not stated) [BEMORADAN]	31%

Test system: Canis familiaris
Experiment: Percent change in activity 8 hr after peroral administration in conscious dog at 0.30 mg/kg
Assay type: functional, Canis lupus familiaris
Conditions: dose 0.3 mg/kg; route oral
Outline: as §2

Structure (SMILES)	Change
CC1CC(=O)NN=C1c1ccc2c(c1)OCC(=O)N2 (configuration not stated) [BEMORADAN]	65%

Test system: Canis familiaris
Experiment: Mean arterial blood pressure (MAP) in dog after intravenous dose of 0.075 mg/kg
Assay type: functional, Canis lupus familiaris
Conditions: not given
Outline: as §3

Structure (SMILES)	Activity
CC1CC(=O)NN=C1c1ccc2c(c1)OCC(=O)N2 (configuration not stated) [BEMORADAN]	-21

Test system: not listed separately
Experiment: Index of contractility was determined as the ratio of % of dP/dtmax in conscious dog after (po) administration of 0.10 mg/kg
Assay type: functional
Conditions: dose 0.1 mg/kg
Outline: as §2

Structure (SMILES)	Ratio
CC1CC(=O)NN=C1c1ccc2c(c1)OCC(=O)N2 (configuration not stated) [BEMORADAN]	85%
